Laboratory results reported in ChEMBL document CHEMBL4368893, “2,2-Dimethyl-3,4-dihydro-2H-1,4-benzoxazines as isosteres of 2,2-dimethylchromans acting as inhibitors of insulin release and vascular smooth muscle relaxants” (Medchemcomm, 2019).

Tests used:
[1] = Inhibition of glucose-induced insulin release in rat pancreatic islets assessed as residual insulin secretion at 10 uM incubated for 90 mins incubated in presence of 16.7 mM glucose by radioimmunology assay; type: functional
In short: (§1)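 Islets isolated from adult fed Wistar rats by collagenase digestion, used fresh. Groups of 10 islets pre-incubated 30 min at 37 °C in bicarbonate salt medium with 2.8 mM glucose and 0.5% albumin, gassed O2/CO2 95:5. Then 90 min at 37 °C with 16.7 mM glucose plus compound. Insulin by RIA against rat insulin standard. Output is % of control secretion, mean ± SEM (n).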

Thoracic aorta [2] = test: Myorelaxant activity in rat thoracic aortic rings assessed as relaxation of 30 mM KCl-induced contraction by force-displacement transducer based assay relative to KCl; type: functional, tissue-based
In short: (§2)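 Aortic rings from adult fed Wistar rats. Kept at 37 °C in oxygenated medium (95% O2/5% CO2) and equilibrated 60 min. Contraction raised with 30 or 80 mM KCl and recorded isometrically by force transducer. Drug added cumulatively, up to maximal relaxation or 200 µM. Response expressed as % of KCl contraction; EC50 from concentration–response curves, mean ± SEM (n).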

[3] = Inhibition of glucose-induced insulin release in rat pancreatic islets assessed as residual insulin secretion at 1 uM incubated for 90 mins incubated in presence of 16.7 mM glucose by radioimmunology assay; type: functional; in short: as §1
Thoracic aorta [4] = test: Myorelaxant activity in rat thoracic aortic rings assessed as relaxation of 80 mM KCl-induced contraction by force-displacement transducer based assay relative to KCl; type: functional, tissue-based; in short: as §2
Thoracic aorta [5] = test: Myorelaxant activity in rat thoracic aortic rings assessed as relaxation of 30 mM KCl-induced contraction in presence of 10 uM K-ATP channel blocker glibenclamide by force-displacement transducer based assay relative to KCl; type: functional, tissue-based
In short: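 Wistar rat aortic rings in oxygenated medium at 37 °C, equilibrated 60 min, with 10 µM glibenclamide present throughout. Precontracted with 30 mM KCl; isometric tension recorded by transducer. Cumulative drug addition to maximal relaxation or 200 µM. Tension expressed as % of KCl response; EC50 (50% inhibition of plateau) from concentration–response curves.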

| Structure (SMILES) | Activity [1] | EC50 (Thoracic aorta [2]) | Activity [3] | EC50 (Thoracic aorta [4]) | EC50 (Thoracic aorta [5]) |
| --- | --- | --- | --- | --- | --- |
| CC1(C)CN(NC(=O)Nc2ccc(C#N)cc2)c2cc(Cl)ccc2O1 | 43.1% | 3.7 µM | 79% | – | – |
| CC1(C)CN(NC(=O)Nc2cccc(Cl)c2)c2cc(Cl)ccc2O1 | 46% | 9.9 µM | 92.5% | – | – |
| CC1(C)CN(NC(=S)Nc2cccc(Cl)c2)c2cc(Cl)ccc2O1 | 71.8% | > 30 µM | – | – | – |
| CC1(C)CN(NC(=S)Nc2ccc(C#N)cc2)c2cc(Cl)ccc2O1 | 10.8% | > 30 µM | 73.3% | – | – |
| CC1(C)CN(NC(=S)Nc2cccc(C#N)c2)c2cc(Cl)ccc2O1 | 27% | > 30 µM | 83.1% | – | – |
| CC1(C)CN(NC(=S)Nc2ccc(Cl)cc2)c2cc(Cl)ccc2O1 | 81.4% | > 30 µM | – | – | – |
| CC1(C)CN(NC(=O)Nc2ccc(Cl)cc2)c2cc(Cl)ccc2O1 | 56.2% | 13.3 µM | 89.5% | – | – |
| CC1(C)CN(NC(=O)Nc2cccc(C#N)c2)c2cc(Cl)ccc2O1 | 35.7% | 1.9 to 3.1 µM | 79.5% | 5 µM | 3.9 µM |
